How the values were obtained:
[1] = biological target: T1, Betaine--homocysteine S-methyltransferase 1 (Homo sapiens) (UniProt Q93088); experiment: Inhibition of human recombinant BHMT expressed in Escherichia coli at 20 uM using 0.25 mM betaine and 0.1 mM DL-homocysteine as substrate
T1 sequence (whole entry): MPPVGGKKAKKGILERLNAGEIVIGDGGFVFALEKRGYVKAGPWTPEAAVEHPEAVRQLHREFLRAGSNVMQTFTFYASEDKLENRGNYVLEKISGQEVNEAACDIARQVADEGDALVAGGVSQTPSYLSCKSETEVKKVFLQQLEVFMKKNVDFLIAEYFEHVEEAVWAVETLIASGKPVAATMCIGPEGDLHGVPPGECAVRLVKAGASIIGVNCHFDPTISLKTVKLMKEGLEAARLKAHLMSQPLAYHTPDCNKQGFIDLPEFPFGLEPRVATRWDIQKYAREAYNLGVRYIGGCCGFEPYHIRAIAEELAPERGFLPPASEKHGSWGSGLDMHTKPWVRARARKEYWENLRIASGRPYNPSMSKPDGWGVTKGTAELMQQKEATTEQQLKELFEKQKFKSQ
Procedure, shortened: (§1)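 Radiometric assay with 0.2 μM enzyme, preincubated with inhibitor, then 100 μM DL-homocysteine (fresh from thiolactone) and 250 μM [methyl-14C]betaine. Run in 50 mM K-phosphate pH 7.5 with 10 mM β-mercaptoethanol, 37 °C, 30 min; stopped on ice. […] Enzyme-free blanks subtracted; triplicates; activity expressed relative to no-inhibitor control.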

[2] = biological target: T1, Betaine--homocysteine S-methyltransferase 1 (Homo sapiens); experiment: Inhibition of human recombinant BHMT expressed in Escherichia coli at 1 uM using 0.25 mM betaine and 0.1 mM DL-homocysteine as substrate; procedure, shortened: as §1
[3] = biological target: T2, Betaine--homocysteine S-methyltransferase 1 (Homo sapiens, UniProt Q93088); experiment: Inhibition of human recombinant BHMT expressed in Escherichia coli using 2 mM betaine and 1 mM DL-homocysteine as substrate
T2 sequence (Q93088 whole entry): T1 sequence (whole entry)
Procedure, shortened: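 Same radiometric Dowex assay as for percent inhibition (0.2 μM enzyme, pH 7.5 K-phosphate, 37 °C, 30 min), but with 1 mM DL-homocysteine and 2 mM 14C-betaine. Ten inhibitor concentrations in duplicate per curve, IC50 by nonlinear regression. Three independent experiments, mean ± SEM.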

[4] = biological target: T2, Betaine--homocysteine S-methyltransferase 1; experiment: Binding affinity to human recombinant BHMT expressed in Escherichia coli by isothermal titration calorimetry
Procedure, shortened: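 ITC at 25 °C in 50 mM HEPES/NaOH, ACES/NaOH or Tris/HCl, pH 7.5, with 5 mM β-mercaptoethanol, no substrates present. 9 μL aliquots of 50 μM ligand injected into 5.1 μM protein (monomer, quantified by amino acid analysis after dialysis) until saturation. Heats corrected for dilution using buffer-only injections and fitted to the integrated heats.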

Row | Structure (SMILES) | inhibition [1] | inhibition [2] | IC50 [3] | Kd [4]
1 | NC(CCOCCCCC(=O)O)C(=O)O (racemic) | 9.8% |  |  | 
2 | NC(CC[Se]CCCCC(=O)O)C(=O)O (racemic) | 100% | 94.3% | 649 nM | 
3 | NC(CCSCSCCC(=O)O)C(=O)O (racemic) | 97.6% | 26.3% | 3260 nM | 
4 | NC(CCSCCNCCC(=O)O)C(=O)O (racemic) | 0% |  |  | 
5 | NC(CCCSCCCC(=O)O)C(=O)O (racemic) | 5.4% |  |  | 
6 | NC(CCSSCCCC(=O)O)C(=O)O (racemic) | 19.1% |  |  | 
7 | C[N+](C)(CCSCCC(N)C(=O)O)CC(=O)[O-] (racemic) | 23.8% | 5.1% |  | 
8 | C[N+](C)(CSCCC(N)C(=O)O)CC(=O)[O-] (racemic) | 0% | 0% |  | 
9 | NC(CCCCCCCC(=O)O)C(=O)O (racemic) | 2.11% |  |  | 
10 | C[N+](C)(CCCSCCC(N)C(=O)O)CC(=O)[O-] (racemic) | 3.3% | 0% |  | 

Continued, values first:

Row | inhibition [1] | inhibition [2] | IC50 [3] | Kd [4] | Structure (SMILES)
11 |  |  | 64 nM | 51 nM | CC(C)(CCSCC[C@H](N)C(=O)O)CC(=O)O
12 | 37.1% |  |  |  | NC(CCSCCNCC(=O)O)C(=O)O (racemic)
13 |  |  | 701 nM |  | CC(C)(CCSCC[C@@H](N)C(=O)O)CC(=O)O
14 | 15.5% |  |  |  | C[C@@H](NCCSCCC(N)C(=O)O)C(=O)O (mixture of isomers)
15 | 19.8% |  |  |  | C[C@H](NCCSCCC(N)C(=O)O)C(=O)O (mixture of isomers)
16 | 100% | 98.1% | 84 nM |  | CC(C)(CCSCCC(N)C(=O)O)CC(=O)O (racemic)
17 | 98.5% | 58.9% | 2500 nM |  | CN(CCSCCC(N)C(=O)O)CC(=O)O (racemic)
18 | 79% | 22.4% |  |  | CN(CCCSCCC(N)C(=O)O)CC(=O)O (racemic)
19 | 100% | 97.8% | 139 nM |  | C[C@@H](CCSCC[C@@H](N)C(=O)O)CC(=O)O (racemic)

— ChEMBL document CHEMBL1137014, “Structure-activity study of new inhibitors of human betaine-homocysteine S-methyltransferase” (J Med Chem, 2009)
